In ChEMBL document CHEMBL3407346, “Design, synthesis, and biological evaluation of sulfonyl acrylonitriles as novel inhibitors of cancer metastasis and spread” (J Med Chem, 2015):
Calls of active or inactive are those of the source. No cut-off for these calls is given here.

Tests used:
[1] = Cytotoxicity against human SU86 cells co-cultured with human mesothelial cells at 10 uM after 4 hrs by firefly luciferase assay relative to control; assay type: functional
How it was run: (§1)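 Co-culture of luciferase-transduced cancer cells (puromycin/G418-selected retroviral pLuc) with confluent human mesothelial monolayers. Suspended cancer cells plus 10 µM compound (final) or DMSO were overlaid for 4 h. Non-adherent cells were washed off and surviving adherent cells quantified by firefly luciferase luminescence. Efficacy = treated/DMSO luminescence ratio; mean±SEM, n=3.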

[2] = Cytotoxicity against human BxPC3 cells co-cultured with human mesothelial cells at 10 uM after 4 hrs by firefly luciferase assay relative to control; assay type: functional, BXPC-3; how it was run: as §1
[3] = tested on: A2780; experiment: Cytotoxicity against human A2780 cells co-cultured with human mesothelial cells at 10 uM after 4 hrs by firefly luciferase assay relative to control; assay type: functional; how it was run: as §1
[4] = Cytotoxicity against human SKOV3 cells co-cultured with human mesothelial cells at 10 uM after 4 hrs by firefly luciferase assay relative to control; assay type: functional, SK-OV-3; how it was run: as §1
[5] = Glutathione reactivity assessed as reduction in detectable GSH level by Ellman's reagent-based assay
How it was run: (§2)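 Glutathione was measured with a commercial kit per the manufacturer's instructions, with TNB production rate proportional to GSH. Cell-free GSH was tested with compounds, and HT-29 luciferase cell lysates were assayed after compound exposure.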

[6] = tested on: HT-29; experiment: Reduction of cellular GSH level in human HT-29 cells incubated for 30 mins followed by co-culturing with human mesothelial cells measured after 5 hrs by […]; assay type: functional, cell-based
[7] = Cytotoxicity against human SU86 cells co-cultured with human mesothelial cells after 4 hrs by firefly luciferase assay relative to control; assay type: functional, cell-based
How it was run: (§3)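 Luciferase-expressing cancer cells in suspension were treated with a series of compound concentrations or DMSO, overlaid on confluent human mesothelial monolayers for 4 h, and washed to remove non-adherent cells. Surviving adherent cells were read by luciferase luminescence relative to vehicle, and EC50 was derived from the concentration series.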

[8] = Cytotoxicity against human BxPC3 cells co-cultured with human mesothelial cells after 4 hrs by firefly luciferase assay relative to control; assay type: functional, cell-based; details: BXPC-3, 4 h; how it was run: as §3
[9] = tested on: A2780; experiment: Cytotoxicity against human A2780 cells co-cultured with human mesothelial cells after 4 hrs by firefly luciferase assay relative to control; assay type: functional, cell-based; details: A2780, 4 h; how it was run: as §3
[10] = Cytotoxicity against human SKOV3 cells co-cultured with human mesothelial cells after 4 hrs by firefly luciferase assay relative to control; assay type: functional, cell-based; details: SK-OV-3, 4 h; how it was run: as §3
[11] = tested on: A2780; experiment: Induction of apoptosis in human A2780 cells assessed as increased cellular levels of cleaved PARP at 5 uM after 4 hrs by immunoblot analysis; assay type: functional, cell-based
How it was run: (§4)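 A2780 cells were suspended and allowed to adhere for 4 h with DMSO or test compound (5 µM in DMSO). Cells were collected and lysed, lysates normalised for total protein, and cleaved PARP and cleaved caspase 3 detected by immunoblot with actin as loading control. A sulfide analog served as negative control.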

[12] = tested on: A2780; experiment: Induction of apoptosis in human A2780 cells assessed as increased cellular levels of cleaved caspase 3 at 5 uM after 4 hrs by immunoblot analysis; assay type: functional, cell-based; how it was run: as §4
[13] = tested on: A2780; experiment: Inhibition of peritoneal carcinomatosis of human A2780 cells in athymic nu/nu mouse at 5 mg/kg, ip administered thrice a week for 14 days by luciferase reporter assay relative to vehicle-treated control; assay type: functional, organism-based; design: dose 5 mg/kg
How it was run: (§5)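 Athymic female nu/nu mice, 5 weeks old, received 5 mg/kg compound or vehicle (80% PEG400:20% ethanol) IP 4 h before IP injection of 1.5×10⁶ A2780-luc or 2×10⁶ SKOV3-luc cells, n=7 per arm. Dosing continued IP three times a week for 14 days. Tumour burden was imaged weekly by abdominal bioluminescence after IP D-luciferin/ketamine/xylazine; mean±SEM, unpaired t-test vs vehicle.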

[14] = tested on: SK-OV-3; experiment: Inhibition of peritoneal carcinomatosis of human SKOV3 cells in athymic nu/nu mouse at 5 mg/kg, ip administered thrice a week for 14 days by luciferase reporter assay relative to vehicle-treated control; assay type: functional, organism-based; design: dose 5 mg/kg; how it was run: as §5
[15] = tested on: Mus musculus; experiment: Toxicity in athymic nu/nu mouse xenografted with human A2780 cells assessed as weight loss at 5 mg/kg, ip administered thrice a week for 14 days; assay type: organism-based; design: dose 5 mg/kg, route intraperitoneal; details: in vivo, 336 h
[16] = tested on: Mus musculus; experiment: Toxicity in athymic nu/nu mouse xenografted with human SKOV3 cells assessed as weight loss at 5 mg/kg, ip administered thrice a week for 14 days; assay type: organism-based, SK-OV-3; design: dose 5 mg/kg, route intraperitoneal; details: in vivo, 336 h
[17] = Antimetastatic activity against human MIAPaCa2 cells xenografted in ip dosed Ncr-Nu/Nu mouse assessed as total recurrence administered on day 1, 3, 5, 7 and measured after 8 weeks by fluorescent imaging analysis (reference value: 67%); assay type: functional, MIA PaCa-2
How it was run: (§6)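 Orthotopic pancreatic model in male NCr-Nu/Nu nude mice, 6-8 wk old. 1×10⁶ RFP-expressing MiaPaCa-2 cells in soluble ECM were injected into the pancreatic tail. Tumour resected with distal pancreatectomy, with no residual disease confirmed by intraoperative RFP imaging. Compound or vehicle (4:1 PEG400:EtOH) given IP at surgery and on days 3, 5 and 7. Local and metastatic recurrence scored by fluorescent imaging after 8 weeks.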

[18] = Antimetastatic activity against human MIAPaCa2 cells xenografted in ip dosed Ncr-Nu/Nu mouse assessed as local recurrence administered on day 1, 3, 5, 7 and measured after 8 weeks by fluorescent imaging analysis (reference value: 60%); assay type: functional, MIA PaCa-2; how it was run: as §6
[19] = Antitumor activity against human MIAPaCa2 cells xenografted in ip dosed Ncr-Nu/Nu mouse assessed as metastases administered on day 1, 3, 5, 7 and measured after 8 weeks by fluorescent imaging analysis (reference value: 40%); assay type: functional, MIA PaCa-2; how it was run: as §6
[20] = tested on: HT-29; experiment: Reduction of cellular GSH level in human HT-29 cells after 24 hrs by […]; assay type: functional, cell-based; how it was run: as §2
[21] = tested on: HT-29; experiment: Cytotoxicity against human HT-29 cells co-cultured with human mesothelial cells at 50 to 200 uM preincubated for 24 hrs followed by co-culturing measured after 4 hrs by firefly luciferase assay relative to control; assay type: functional, cell-based; details: in the assay text read “after 5 hrs” for “after 4 hrs”
How it was run: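 Luciferase-expressing HT-29 cells were pretreated 24 h with water or various BSO concentrations, trypsin-suspended, then overlaid on confluent human mesothelial monolayers with compound and BSO for 5 h. Non-adherent cells were washed off and survivors read by luciferase luminescence.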

[22] = tested on: HT-29; experiment: Induction of apoptosis in human HT-29 cells at 10 uM incubated for 30 mins followed by coculturing with human mesothelial cells for 5 hrs by firefly luciferase assay in presence of NAC; assay type: functional, cell-based
How it was run: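 Firefly luciferase-expressing HT-29 cells were incubated 30 min with compound plus vehicle (water) or 680 µM N-acetylcysteine, trypsin-suspended, and co-cultured 5 h on human mesothelial monolayers with compound and NAC. Surviving adherent cells were detected by luciferase luminescence; mean light output ±SEM.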

[23] = tested on: HT-29; experiment: Induction of apoptosis in human HT-29 cells using compound pre-mixed with NAC; assay type: functional, cell-based

Row | SMILES | Ratio [1] | Ratio [2] | Ratio [3] | Ratio [4] | Activity [5] | Activity [6] | EC50 [7] | EC50 [8] | EC50 [9] | EC50 [10] | Activity [11] | Activity [12] | inhibition [13] | inhibition [14] | Activity [15] | Activity [16] | Activity [17] | Activity [18] | Activity [19] | also measured
1 | CN(Cc1ccccc1)C(=O)C(C)(C)c1ccc(S(=O)(=O)/C=C/C#N)cc1 | 0.24 | 0.12 | 0.06 | 0.5 | Active | Active | – | – | – | – | – | – | – | – | – | – | – | – | – | –
2 | C=CS(=O)(=O)c1ccc(C(C)(C)C)cc1 | – | – | – | – | inactive | inactive | – | – | – | – | – | – | – | – | – | – | – | – | – | –
3 | CC(C)(C(=O)NCc1ccc(F)cc1)c1ccc(S(=O)(=O)/C=C/C#N)cc1 | 0.18 | 0.23 | 0.11 | 0.6 | Active | Active | – | – | – | – | – | – | – | – | – | – | – | – | – | –
4 | CC(C)(C(=O)NCc1ccccc1)c1ccc(S(=O)(=O)/C=C/C#N)cc1 | 0.21 | 0.16 | 0.1 | 0.52 | – | – | 7.4 µM | 3.7 µM | 3 µM | 8.7 µM | Active | Active | Active | Active | Non-toxic | Non-toxic | 6% | 6% | 6% | –
5 | CC(C)(c1ccc(S(=O)(=O)/C=C/C#N)cc1)c1nnc(-c2ccccc2)o1 | 0.45 | 0.24 | 0.06 | 0.25 | – | – | 6.2 µM | 3.1 µM | 2.6 µM | 5.7 µM | – | – | – | – | – | – | 45% | 45% | 0% | –
6 | C/C=C/S(=O)(=O)c1ccc(C(C)(C)C)cc1 | – | – | – | – | inactive | inactive | – | – | – | – | – | – | – | – | – | – | – | – | – | –
7 | CCCCS(=N)(=O)CC[C@H](N)C(=O)O (stereo not given in full) | – | – | – | – | – | – | – | – | – | – | – | – | – | – | – | – | – | – | – | Activity [20]: Active; Activity [21]: inactive
8 | CC(C)(c1ccc(S(=O)(=O)/C=C/C#N)cc1)c1nc2ccccc2o1 | 0.29 | 0.24 | 0.01 | 0.17 | – | – | 6.5 µM | 3.1 µM | 2.2 µM | 5.4 µM | Active | Active | Active | Active | Non-toxic | Non-toxic | – | – | – | –
9 | Cc1ccc2oc(C(C)(C)c3ccc(S(=O)(=O)/C=C/C#N)cc3)nc2c1 | 0.2 | 0.09 | 0.1 | 0.17 | – | – | 7.3 µM | 3.5 µM | 2.1 µM | 5.6 µM | – | – | – | – | – | – | 50% | 40% | 10% | –
10 | CC(C)(C)c1cc(S(=O)(=O)/C=C/C#N)ccc1OCC(=O)NC1CCCCC1 | 0.21 | 0.09 | 0.01 | 0.19 | – | – | 6.6 µM | 3.4 µM | 2.6 µM | 6.1 µM | Active | Active | Active | Active | Non-toxic | Non-toxic | – | – | – | –
11 | N#C/C=C/S(=O)(=O)c1ccc(C2(C(=O)NC3CCCCC3)CCC2)cc1 | 0.32 | 0.18 | 0.09 | 0.33 | – | – | 8 µM | 3.6 µM | 3.1 µM | 7.4 µM | Active | Active | Active | Active | Non-toxic | Non-toxic | 40% | 30% | 20% | –
12 | CC(C)(C)c1ccc(S/C=C/C#N)cc1 | – | – | – | – | – | – | – | – | – | – | inactive | inactive | – | – | – | – | – | – | – | –
13 | CC(C)(C)c1ccc(S(=O)(=O)/C=C/C#N)cc1 [BAY-11-7085] | 0.13 | 0.07 | 0.04 | 0.32 | Active | Active | 5.9 µM | 3.5 µM | 2.6 µM | 5 µM | Active | Active | Active | Active | Non-toxic | Non-toxic | 38% | 31% | 31% | Activity [22]: inactive; Activity [23]: inactive
